Assay results pooled from the literature.
Lines come from different studies, so protocols differ.
Read-out: metabolic stability

SMILES | system | setting | measurement | value
COc1ccc(-c2nc3ccc(OC)cn3c2N(C)c2ccc(F)cc2)nc1 | rat, hepatocytes |  | hepatocyte CLint | > 300 µL/min/10⁶ cells
O=c1ccc2ccc(O)cc2o1 | rat, liver S9 | 2 µM, pH 7.4 | scaled CLint | 787 mL/min/kg
CC(=O)c1cccc(OCc2cc(C(=O)N(C)[C@@H](C)c3ccccn3)no2)c1 | rat, liver microsomes |  | scaled CLint | 770 mL/min/kg
CCOc1c(O)cc(Br)c2c1CN1CCc3cc(OCC(F)F)c(O)cc3[C@@H]1C2 | rat, liver S9 | 2 µM, pH 7.4 | scaled CLint | 902 mL/min/kg
CS(=O)(=O)c1ccc(-c2cnc(N)c(-c3ccc(C(F)(F)F)nc3)c2)cc1 | male rat, liver microsomes | 1 µM | microsomal CLint | < 11.6 µL/min/mg
O=C(Nc1ccc(N2C(=O)c3cccc(Cl)c3C2=O)c(Cl)c1)c1ncccc1Cl | rat, liver microsomes | 1 µM, pH 7.4 | scaled CLint | 39.9 mL/min/kg
CC(C)N1Cc2cc(C(F)(F)F)ncc2C2=CN=C(NCc3c(F)ccc4c3CCO4)N3C=NC(C1=O)C23 (stereo not drawn) | rat, liver microsomes | 100 µM, 30 min | scaled CLint | 18.9 mL/min/kg
COc1ccc(-c2nc3ccccn3c2N(C)c2ccc(F)cc2)nc1 | rat, hepatocytes |  | hepatocyte CLint | > 300 µL/min/10⁶ cells
C[C@H](C(=O)NC1Cc2ccccc2C1)c1ccc(F)cc1 | rat, liver microsomes | 1 µM | microsomal CLint | > 200 µL/min/mg
Cc1cccnc1C(=O)Nc1ccc(N2C(=O)c3cccc(Cl)c3C2=O)c(Cl)c1 | rat, liver microsomes | 1 µM, pH 7.4 | scaled CLint | 95.9 mL/min/kg
C[C@H](C(=O)NC1Cc2ccccc2C1)c1ccccc1 | rat, liver microsomes | 1 µM | microsomal CLint | > 200 µL/min/mg
c1ccc(-c2nc3n(c2-c2ccncc2)CCC3)nc1 | rat, hepatocytes |  | hepatocyte CLint | 4.8 µL/min/10⁶ cells
O=c1[nH]c(=S)n(Cc2ccc(Cl)cc2CNCC(F)(F)F)c2cc[nH]c12 | rat, hepatocytes |  | hepatocyte CLint | 30 µL/min/10⁶ cells
CC(F)(F)CN1Cc2cc(C(F)(F)F)ncc2C2=CN=C(NCc3c(F)ccc4c3CCO4)N3C=NC(C1=O)C23 (stereo not drawn) | rat, liver microsomes | 100 µM, 30 min | scaled CLint | 16.6 mL/min/kg
COc1ccc(-c2nc3ccc(OC)cn3c2Nc2ccc(F)cc2)nc1 | rat, hepatocytes |  | hepatocyte CLint | 76 µL/min/10⁶ cells
